Laboratory results from ChEMBL document CHEMBL1143109, “Discovery of novel orally active ureido NPY Y5 receptor antagonists” (Bioorg Med Chem Lett, 2008).
Calls of active or inactive are those of the source. The calls are words filed in the database; no cut-off is given here.

Tests used:
[1] = target: Neuropeptide Y receptor type 5 (Homo sapiens, UniProt Q15761); test: Displacement of [125]PYY from human chimeric NPY Y5 receptor expressed in CHOK1 cells; type: cell-based; conditions: cho-k1
Method in brief: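 Binding to human chimeric Y5 receptor expressed in CHO-K1 cells; Ki values are the average of two determinations.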

[2] = target: Neuropeptide Y receptor type 4 (Homo sapiens, UniProt P50391); test: Binding affinity to human NPY Y4 receptor
Sequence of Neuropeptide Y receptor type 4 (P50391 whole entry): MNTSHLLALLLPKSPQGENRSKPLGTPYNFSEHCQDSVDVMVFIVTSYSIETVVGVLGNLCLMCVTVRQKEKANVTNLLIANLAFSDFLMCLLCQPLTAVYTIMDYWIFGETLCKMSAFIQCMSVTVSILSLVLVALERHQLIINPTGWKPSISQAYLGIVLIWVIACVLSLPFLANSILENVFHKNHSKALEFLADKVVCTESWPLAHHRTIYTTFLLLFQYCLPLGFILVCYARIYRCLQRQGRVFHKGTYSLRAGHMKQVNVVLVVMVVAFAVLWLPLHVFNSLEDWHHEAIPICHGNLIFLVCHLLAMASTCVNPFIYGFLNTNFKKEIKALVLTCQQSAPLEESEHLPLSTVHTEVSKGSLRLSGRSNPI

[3] = Inhibition of potassium channel at 10 uM
Method in brief: (§1)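 Counterscreen panel of 60 receptors, enzymes and ion channels; inhibition of binding measured at 10 µM.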

[4] = target: T1, Neuropeptide Y receptor type 2 (Homo sapiens, UniProt P49146); test: Binding affinity to human NPY Y2 receptor
T1 sequence (P49146 whole entry): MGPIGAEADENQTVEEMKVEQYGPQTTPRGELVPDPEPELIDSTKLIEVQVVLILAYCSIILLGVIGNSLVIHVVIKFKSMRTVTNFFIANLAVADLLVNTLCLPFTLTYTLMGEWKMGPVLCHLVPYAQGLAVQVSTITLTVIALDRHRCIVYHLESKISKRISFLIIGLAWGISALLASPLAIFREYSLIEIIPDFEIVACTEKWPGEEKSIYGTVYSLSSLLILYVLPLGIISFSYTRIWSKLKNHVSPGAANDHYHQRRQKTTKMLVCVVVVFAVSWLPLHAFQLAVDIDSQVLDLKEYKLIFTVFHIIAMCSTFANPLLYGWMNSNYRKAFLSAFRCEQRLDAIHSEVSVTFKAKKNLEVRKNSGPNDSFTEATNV

Rattus norvegicus = test: Increase in lean body mass in Sprague-Dawley DIO rat at 10 mg/kg/day, po after 28 days; type: functional, organism-based
Method in brief: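 DIO rats weighing 700–800 g at start, n = 12/group, food and water ad libitum. Compound admixed into low fat diet for 28 days; delivered doses (1, 3 or 10 mg/kg/day) calculated from food consumption. Body composition by DEXA scanning, expressed as percent change from day 0 baseline; average plasma levels taken at the 10 mg/kg/day dose.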

[5] = target: T2, Neuropeptide Y receptor type 1 (Homo sapiens, UniProt P25929); test: Binding affinity to human NPY Y1 receptor
T2 sequence (P25929 whole entry): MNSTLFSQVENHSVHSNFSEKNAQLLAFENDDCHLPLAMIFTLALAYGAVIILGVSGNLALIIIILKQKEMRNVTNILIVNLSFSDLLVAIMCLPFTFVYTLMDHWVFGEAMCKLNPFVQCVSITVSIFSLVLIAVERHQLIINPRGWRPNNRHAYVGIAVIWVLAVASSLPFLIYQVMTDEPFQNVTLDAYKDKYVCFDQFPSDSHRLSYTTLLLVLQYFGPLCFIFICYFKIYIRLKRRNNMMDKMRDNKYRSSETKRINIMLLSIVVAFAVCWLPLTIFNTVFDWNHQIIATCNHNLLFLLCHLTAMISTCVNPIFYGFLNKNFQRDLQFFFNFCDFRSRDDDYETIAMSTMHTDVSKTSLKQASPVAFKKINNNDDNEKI

[6] = target: Sodium-dependent serotonin transporter (Homo sapiens) (UniProt P31645); test: Inhibition of serotonin transporter at 10 uM; method in brief: as §1
Sequence of Sodium-dependent serotonin transporter (Homo sapiens) (P31645 whole entry, looked up): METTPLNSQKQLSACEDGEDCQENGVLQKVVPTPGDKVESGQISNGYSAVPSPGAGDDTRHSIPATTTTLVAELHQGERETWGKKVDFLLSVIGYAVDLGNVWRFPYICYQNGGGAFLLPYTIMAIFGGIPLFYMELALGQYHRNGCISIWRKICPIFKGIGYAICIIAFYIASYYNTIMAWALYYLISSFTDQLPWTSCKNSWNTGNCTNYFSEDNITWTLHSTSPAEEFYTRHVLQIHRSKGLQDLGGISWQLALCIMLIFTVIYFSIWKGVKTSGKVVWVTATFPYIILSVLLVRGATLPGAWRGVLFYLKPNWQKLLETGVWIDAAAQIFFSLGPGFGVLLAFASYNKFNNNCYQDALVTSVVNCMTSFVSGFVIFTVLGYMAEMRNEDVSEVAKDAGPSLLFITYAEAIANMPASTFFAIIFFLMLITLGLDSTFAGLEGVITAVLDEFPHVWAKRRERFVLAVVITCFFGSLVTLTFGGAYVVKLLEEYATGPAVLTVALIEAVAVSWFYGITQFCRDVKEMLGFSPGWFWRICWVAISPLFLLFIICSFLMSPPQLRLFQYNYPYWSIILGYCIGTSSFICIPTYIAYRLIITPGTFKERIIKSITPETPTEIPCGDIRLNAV

Sequence of Neuropeptide Y receptor type 5 (Q15761 whole entry, looked up): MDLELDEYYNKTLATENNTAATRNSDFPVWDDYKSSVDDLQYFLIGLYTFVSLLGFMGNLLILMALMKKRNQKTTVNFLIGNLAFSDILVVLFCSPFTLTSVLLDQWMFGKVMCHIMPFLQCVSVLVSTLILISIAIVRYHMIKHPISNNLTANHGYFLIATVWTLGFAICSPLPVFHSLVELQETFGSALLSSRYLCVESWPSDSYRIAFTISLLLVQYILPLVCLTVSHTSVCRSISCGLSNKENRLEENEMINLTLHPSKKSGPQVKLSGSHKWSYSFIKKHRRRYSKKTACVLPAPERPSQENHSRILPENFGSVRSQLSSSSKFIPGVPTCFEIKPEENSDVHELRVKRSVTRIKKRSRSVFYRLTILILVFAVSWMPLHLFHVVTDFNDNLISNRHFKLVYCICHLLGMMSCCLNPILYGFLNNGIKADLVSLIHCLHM

Ki [1]: 0.0018 µM
Ki [2]: > 10 µM
inhibition [3]: < 25%
Ki [4]: > 10 µM
Ki [5]: > 10 µM
inhibition [6]: < 10%
SMILES: CC(=O)N1CCC(N(C)C(=O)N[C@H]2CC[C@H](c3cc(F)cc(F)c3)CC2)CC1
Activity (Rattus norvegicus): Active
